According to ChEMBL document CHEMBL4819017 (Eur J Med Chem, 2021):

Legend:
HT-29 = assay: Growth inhibition of human HT-29 cells harboring mutated p110alpha measured after 72 hrs by Cell titre Glo-luminiscence cell viability assay; format: functional
Outline: (§1)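 Cells harvested just before confluency and seeded at 4,000 cells/well, then left 24 h before dosing. Serial dilutions from 10 mM DMSO stocks, final DMSO ≤0.5%, each concentration in duplicate.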

[1] = Plasma concentration in BALB/c mouse at 10 mg/kg, po measured for 8 hrs; format: ADME, organism-based
Outline: (§2)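 Dosing in BALB-C mice intravenously or orally, with plasma sampled over 8 h. Parameters (AUC, T1/2, Cl, Vd, Cmax, Tmax) come from a noncompartmental model. Units: AUC h.ng/ml, Vd L/Kg, Cmax ng/ml, Tmax h.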

[2] = Cmax in BALB/c mouse at 10 mg/kg, po measured for 8 hrs; format: ADME, organism-based; set-up: route oral, dose 10 mg/kg, time 8 hrs; settings: in vivo
Outline: (§3)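 BALB/c mice dosed I.V. or P.O. at the stated dose; plasma levels followed for 8 h. Parameters from noncompartmental analysis: AUC (h.ng/ml), T1/2 (h), Cl (L/h/Kg), Vd (L/Kg), Cmax (ng/ml), Tmax (h).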

[3] = target: PI3-kinase p110-delta/p85-alpha (Homo sapiens, UniProt O00329); assay: Inhibition of human p110delta/p85alpha using PIP2 as substrate in presence of ATP measured by HTRF assay; format: protein-complex assay
[4] = Metabolic stability in human liver microsomes assessed as parent compound remaining in presence of NADPH regenerating system at 0.5 uM measured after 15 mins by LC-MS/MS analysis; format: ADME, Microsome; settings: read-out: Stabilty
Outline: (§4)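 Human, mouse or rat liver microsomes at 0.5 mg/ml protein with compound at 0.5 µM and NADPH-regenerating system, 37 °C with shaking. Control wells contain 0.1 M potassium phosphate instead of the regenerating system. Reaction stopped with acetonitrile/0.1% formic acid, centrifuged, supernatant analyzed by LC-MS/MS. Result is percent parent compound remaining.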

[5] = Metabolic stability in mouse liver microsomes assessed as parent compound remaining in presence of NADPH regenerating system at 0.5 uM measured after 15 mins by LC-MS/MS analysis; format: ADME, Microsome; settings: read-out: Stabilty; outline: as §4
[6] = Tmax in BALB/c mouse at 10 mg/kg, po measured for 8 hrs; format: ADME, organism-based; settings: in vivo; outline: as §2
[7] = Metabolic stability in rat liver microsomes assessed as parent compound remaining in presence of NADPH regenerating system at 0.5 uM measured after 15 mins by LC-MS/MS analysis; format: ADME, Microsome; settings: read-out: Stabilty; outline: as §4
[8] = target: Phosphatidylinositol 4,5-bisphosphate 3-kinase catalytic subunit gamma isoform (Homo sapiens, UniProt P48736); assay: Inhibition of human p110gamma using PIP2 as substrate in presence of ATP measured by HTRF assay
Sequence of Phosphatidylinositol 4,5-bisphosphate 3-kinase catalytic subunit gamma isoform (P48736 whole entry, canonical isoform): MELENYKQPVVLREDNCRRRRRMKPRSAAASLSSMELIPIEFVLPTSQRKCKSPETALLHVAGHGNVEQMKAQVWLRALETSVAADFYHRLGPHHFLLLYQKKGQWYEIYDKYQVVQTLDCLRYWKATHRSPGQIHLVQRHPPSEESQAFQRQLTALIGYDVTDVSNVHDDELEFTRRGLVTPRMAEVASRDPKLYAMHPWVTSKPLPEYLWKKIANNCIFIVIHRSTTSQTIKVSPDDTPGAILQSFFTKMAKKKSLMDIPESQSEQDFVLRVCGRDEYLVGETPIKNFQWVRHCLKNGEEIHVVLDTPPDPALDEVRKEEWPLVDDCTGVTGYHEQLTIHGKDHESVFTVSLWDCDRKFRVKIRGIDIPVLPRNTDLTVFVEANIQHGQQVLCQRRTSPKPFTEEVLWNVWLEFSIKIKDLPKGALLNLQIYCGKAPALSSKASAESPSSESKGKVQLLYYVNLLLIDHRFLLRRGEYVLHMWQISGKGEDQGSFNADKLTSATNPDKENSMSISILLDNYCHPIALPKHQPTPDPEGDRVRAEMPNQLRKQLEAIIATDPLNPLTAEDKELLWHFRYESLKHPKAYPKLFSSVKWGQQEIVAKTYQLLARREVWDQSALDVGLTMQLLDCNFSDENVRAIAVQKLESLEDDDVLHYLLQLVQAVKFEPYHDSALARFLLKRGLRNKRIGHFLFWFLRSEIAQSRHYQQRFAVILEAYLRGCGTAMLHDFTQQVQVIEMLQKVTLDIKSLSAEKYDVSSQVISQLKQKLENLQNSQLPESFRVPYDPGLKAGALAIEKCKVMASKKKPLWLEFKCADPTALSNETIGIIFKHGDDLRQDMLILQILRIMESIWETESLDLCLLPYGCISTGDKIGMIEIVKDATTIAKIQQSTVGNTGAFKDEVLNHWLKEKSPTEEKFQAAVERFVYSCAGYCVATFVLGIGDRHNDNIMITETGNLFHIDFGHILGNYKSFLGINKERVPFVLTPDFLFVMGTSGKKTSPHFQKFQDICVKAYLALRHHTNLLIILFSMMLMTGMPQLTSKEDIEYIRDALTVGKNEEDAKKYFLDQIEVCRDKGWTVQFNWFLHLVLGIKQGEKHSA
Outline: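 HTRF PI3-kinase assay with PIP2 at 10 µM. Enzyme and ATP levels (ATP at 50× KM): p110α/p85α 100 pM with 200 µM ATP; p110δ/p85α 100 pM with 200 µM ATP; p110β/p85α 500 pM with 250 µM ATP; p110γ 4 nM with 100 µM ATP. Activity normalized to no-compound control, variable-slope sigmoidal fit. Two independent experiments in duplicate.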

PI3K p110 beta/p85 alpha = PI3K p110 beta/p85 alpha (Homo sapiens, UniProt P42338); assay: Inhibition of human p110beta/p85alpha using PIP2 as substrate in presence of ATP measured by HTRF assay; format: protein-complex assay
Sequence of PI3K p110 beta/p85 alpha (P27986 whole entry): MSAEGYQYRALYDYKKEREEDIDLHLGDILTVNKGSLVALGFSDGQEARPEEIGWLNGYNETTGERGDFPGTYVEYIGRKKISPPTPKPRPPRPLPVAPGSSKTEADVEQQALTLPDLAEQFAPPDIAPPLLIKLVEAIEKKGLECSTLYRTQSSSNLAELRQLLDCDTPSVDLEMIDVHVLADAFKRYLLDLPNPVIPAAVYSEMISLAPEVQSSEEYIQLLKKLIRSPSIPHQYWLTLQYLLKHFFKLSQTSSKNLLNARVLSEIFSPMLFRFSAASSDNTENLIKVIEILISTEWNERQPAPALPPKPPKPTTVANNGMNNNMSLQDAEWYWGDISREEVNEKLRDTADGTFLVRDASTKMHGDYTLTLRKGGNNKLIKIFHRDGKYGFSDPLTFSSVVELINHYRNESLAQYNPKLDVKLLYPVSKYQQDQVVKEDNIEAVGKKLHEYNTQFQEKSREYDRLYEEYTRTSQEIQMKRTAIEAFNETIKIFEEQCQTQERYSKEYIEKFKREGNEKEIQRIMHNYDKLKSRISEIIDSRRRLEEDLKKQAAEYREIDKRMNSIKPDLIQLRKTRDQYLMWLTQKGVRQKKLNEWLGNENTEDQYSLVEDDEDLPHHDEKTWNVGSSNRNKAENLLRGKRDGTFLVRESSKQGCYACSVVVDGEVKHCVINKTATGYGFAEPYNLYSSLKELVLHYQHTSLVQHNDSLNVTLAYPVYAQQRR
Sequence of PI3K p110 beta/p85 alpha (P42338 whole entry): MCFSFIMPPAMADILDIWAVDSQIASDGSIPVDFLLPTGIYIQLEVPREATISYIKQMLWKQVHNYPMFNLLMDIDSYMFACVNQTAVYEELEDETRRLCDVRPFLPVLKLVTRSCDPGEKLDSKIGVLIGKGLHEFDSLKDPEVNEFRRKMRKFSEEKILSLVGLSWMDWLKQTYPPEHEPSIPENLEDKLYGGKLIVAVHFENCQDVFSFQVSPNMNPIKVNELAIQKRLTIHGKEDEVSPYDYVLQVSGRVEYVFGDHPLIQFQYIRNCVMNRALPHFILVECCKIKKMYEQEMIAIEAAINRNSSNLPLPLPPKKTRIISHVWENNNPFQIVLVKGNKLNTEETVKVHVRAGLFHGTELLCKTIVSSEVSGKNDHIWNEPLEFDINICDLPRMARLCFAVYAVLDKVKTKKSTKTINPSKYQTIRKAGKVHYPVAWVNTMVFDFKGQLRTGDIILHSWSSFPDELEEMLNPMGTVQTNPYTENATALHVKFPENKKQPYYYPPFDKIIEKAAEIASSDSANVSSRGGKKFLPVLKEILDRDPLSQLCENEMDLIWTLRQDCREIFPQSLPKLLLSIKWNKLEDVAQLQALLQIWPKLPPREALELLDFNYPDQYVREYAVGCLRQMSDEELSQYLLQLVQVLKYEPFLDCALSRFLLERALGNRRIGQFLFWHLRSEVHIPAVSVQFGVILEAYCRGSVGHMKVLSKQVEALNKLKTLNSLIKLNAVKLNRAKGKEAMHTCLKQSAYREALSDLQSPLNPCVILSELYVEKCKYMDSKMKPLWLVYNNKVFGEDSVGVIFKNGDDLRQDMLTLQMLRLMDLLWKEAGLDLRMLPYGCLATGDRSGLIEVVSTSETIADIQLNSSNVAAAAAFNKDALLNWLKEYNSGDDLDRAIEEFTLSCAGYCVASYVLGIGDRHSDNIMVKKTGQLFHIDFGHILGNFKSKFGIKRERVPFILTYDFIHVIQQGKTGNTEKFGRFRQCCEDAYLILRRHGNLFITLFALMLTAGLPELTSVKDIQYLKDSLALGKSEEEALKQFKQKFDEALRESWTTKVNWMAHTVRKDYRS

[9] = Volume of distribution in BALB/c mouse at 5 mg/kg, iv measured for 8 hrs; format: ADME, organism-based; settings: in vivo; outline: as §2
Cytochrome P450 2D6 = Cytochrome P450 2D6 (Homo sapiens, UniProt P10635); assay: Inhibition of CYP2D6 (unknown origin) using Luciferin-ME-EG as substrate at 10 uM preincubated with enzyme and substrate for 5 mins followed by addition of NADPH regeneration system and measured after 60 mins by luminescence method; format: ADME
Sequence of Cytochrome P450 2D6 (P10635 whole entry): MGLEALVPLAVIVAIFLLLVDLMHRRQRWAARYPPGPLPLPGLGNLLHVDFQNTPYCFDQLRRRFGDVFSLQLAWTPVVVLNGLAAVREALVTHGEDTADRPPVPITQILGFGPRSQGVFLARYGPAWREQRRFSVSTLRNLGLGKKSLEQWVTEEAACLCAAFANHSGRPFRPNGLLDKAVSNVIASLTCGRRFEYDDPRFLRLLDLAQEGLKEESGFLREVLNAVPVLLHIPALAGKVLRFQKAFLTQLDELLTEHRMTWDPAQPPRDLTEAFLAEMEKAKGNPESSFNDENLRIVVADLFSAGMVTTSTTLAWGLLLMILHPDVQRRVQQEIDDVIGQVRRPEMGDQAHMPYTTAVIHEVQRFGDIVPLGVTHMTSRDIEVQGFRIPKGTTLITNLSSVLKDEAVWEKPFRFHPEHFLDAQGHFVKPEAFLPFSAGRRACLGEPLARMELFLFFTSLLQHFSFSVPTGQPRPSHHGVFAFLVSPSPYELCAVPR
Outline: (§5)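 P450-Glo luminescence assays with these substrates: Luciferin-ME (CYP1A2), Luciferin-PPXE (CYP3A4), Luciferin-H (CYP2C9), LuciferinH-EG (CYP2C19), Luciferin-ME-EG (CYP2D6). Compounds run in 1/3 serial dilutions from 10 µM in 0.5% DMSO with enzyme and substrate. After 5 min preincubation, NADPH regeneration reagent added; 60 min at 37 °C, then detection reagent for 30 min. Background subtracted.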

[10] = target: PI3-kinase p110-alpha/p85-alpha (Homo sapiens, UniProt P42336); assay: Inhibition of human p110alpha/p85alpha using PIP2 as substrate in presence of ATP measured by HTRF assay; format: protein-complex assay
Sequence of PI3-kinase p110-alpha/p85-alpha (P27986 whole entry): as the sequence (P27986 whole entry) above
Sequence of PI3-kinase p110-alpha/p85-alpha (P42336 whole entry): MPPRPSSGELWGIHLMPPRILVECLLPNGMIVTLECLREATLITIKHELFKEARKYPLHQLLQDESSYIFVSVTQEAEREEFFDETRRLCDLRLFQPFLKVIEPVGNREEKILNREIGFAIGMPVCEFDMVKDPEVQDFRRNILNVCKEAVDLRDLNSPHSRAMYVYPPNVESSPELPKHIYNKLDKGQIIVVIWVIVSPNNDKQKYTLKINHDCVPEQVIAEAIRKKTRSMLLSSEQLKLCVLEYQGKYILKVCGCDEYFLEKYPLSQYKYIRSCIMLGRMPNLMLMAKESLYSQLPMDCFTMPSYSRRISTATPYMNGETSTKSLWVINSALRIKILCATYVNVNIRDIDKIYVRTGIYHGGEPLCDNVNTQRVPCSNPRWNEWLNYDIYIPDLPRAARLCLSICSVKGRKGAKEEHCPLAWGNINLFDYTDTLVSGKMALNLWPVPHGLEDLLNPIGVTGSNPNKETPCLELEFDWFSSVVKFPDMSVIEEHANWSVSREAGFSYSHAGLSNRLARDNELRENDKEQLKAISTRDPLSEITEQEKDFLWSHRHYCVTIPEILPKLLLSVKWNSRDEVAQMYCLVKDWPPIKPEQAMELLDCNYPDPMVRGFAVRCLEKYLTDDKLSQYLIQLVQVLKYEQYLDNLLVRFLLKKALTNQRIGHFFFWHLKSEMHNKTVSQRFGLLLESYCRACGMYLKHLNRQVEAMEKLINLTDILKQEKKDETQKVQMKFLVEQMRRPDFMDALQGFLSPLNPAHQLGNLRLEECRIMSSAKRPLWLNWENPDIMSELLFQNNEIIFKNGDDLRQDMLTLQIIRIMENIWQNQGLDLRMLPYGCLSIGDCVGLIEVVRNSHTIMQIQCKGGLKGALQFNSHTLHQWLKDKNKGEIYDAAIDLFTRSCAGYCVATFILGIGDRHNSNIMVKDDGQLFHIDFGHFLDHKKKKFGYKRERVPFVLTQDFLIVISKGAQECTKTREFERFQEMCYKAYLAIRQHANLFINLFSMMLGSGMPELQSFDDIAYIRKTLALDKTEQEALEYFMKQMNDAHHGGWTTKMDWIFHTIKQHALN

[11] = Inhibition of PI3K/mTOR in human MCF7 cells assessed as reduction of AKT phosphorylation at Thr308 residue measured after 3 hrs by western blot assay; format: cell-based; settings: MCF7, 3 h
Outline: (§6)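 MCF7 cells treated for 3 h across a dose range, washed and lysed with phosphatase and protease inhibitors. Lysates run on 10% SDS-PAGE and blotted, antibodies incubated overnight at 4 °C.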

Cytochrome P450 2C9 = Cytochrome P450 2C9 (Homo sapiens, UniProt P11712); assay: Inhibition of CYP2C9 (unknown origin) using Luciferin-H as substrate at 10 uM preincubated with enzyme and substrate for 5 mins followed by addition of NADPH regeneration system and measured after 60 mins by luminescence method; format: ADME; outline: as §5
Sequence of Cytochrome P450 2C9 (P11712 whole entry): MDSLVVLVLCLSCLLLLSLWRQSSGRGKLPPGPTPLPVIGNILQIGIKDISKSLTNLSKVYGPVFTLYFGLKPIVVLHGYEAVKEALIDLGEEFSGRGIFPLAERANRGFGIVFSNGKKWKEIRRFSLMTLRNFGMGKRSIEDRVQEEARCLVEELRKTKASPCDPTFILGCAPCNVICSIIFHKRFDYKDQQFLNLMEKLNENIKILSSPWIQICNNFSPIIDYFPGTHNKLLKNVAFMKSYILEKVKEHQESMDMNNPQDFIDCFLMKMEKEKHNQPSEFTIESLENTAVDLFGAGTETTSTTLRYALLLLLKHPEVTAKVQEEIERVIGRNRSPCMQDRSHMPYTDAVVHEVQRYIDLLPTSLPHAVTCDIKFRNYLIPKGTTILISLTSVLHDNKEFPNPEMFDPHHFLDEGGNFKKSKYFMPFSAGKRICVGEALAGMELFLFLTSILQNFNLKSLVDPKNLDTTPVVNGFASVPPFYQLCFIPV

[12] = Half life in BALB/c mouse at 10 mg/kg, po measured for 8 hrs; format: ADME, organism-based; settings: in vivo; outline: as §3
[13] = Inhibition of p110alpha E545K mutant/p85alpha (unknown origin) using PIP2:3PS lipid kinase as substrate in presence of ATP measured by ADP-Glo lipid kinase assay; set-up: species or system Homo sapiens
Outline: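 Lipid kinase assay with PIP2:3PS substrate held at 3.25 µM. Activity normalized to no-compound control for each enzyme and fitted to a variable-slope sigmoidal dose-response curve.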

[14] = target: Phosphatidylinositol 4,5-bisphosphate 3-kinase catalytic subunit alpha isoform (Homo sapiens, UniProt P42336); assay: Inhibition of human full length p110alpha (1 to 1068 residues) expressed in baculovirus-infected Sf21 cells by ADP-Hunter Plus assay
Sequence of Phosphatidylinositol 4,5-bisphosphate 3-kinase catalytic subunit alpha isoform (P42336 whole entry, the tested form may be a part, canonical isoform): as the sequence (P42336 whole entry) above

[15] = AUC (infinity) in BALB/c mouse at 5 mg/kg, iv measured for 8 hrs; format: ADME, organism-based; set-up: route intravenous, dose 5 mg/kg, time 8 hrs; settings: in vivo; outline: as §3
[16] = Inhibition of PI3K/mTOR in human MCF7 cells assessed as reduction of S6 phosphorylation at Ser235/236 residue measured after 3 hrs by western blot assay; format: cell-based; settings: MCF7, 3 h; outline: as §6
[17] = Oral bioavailability in BALB/c mouse at 10 mg/kg measured for 8 hrs; format: ADME, organism-based; settings: in vivo; outline: as §3
MCF7 = assay: Growth inhibition of human MCF7 cells harboring mutated p110alpha measured after 72 hrs by Cell titre Glo-luminiscence cell viability assay; format: functional; outline: as §1
Homo sapiens = species on record: Homo sapiens; assay: Selectivity ratio of Ki for human p110gamma to Ki for human p110alpha/p85alpha using PIP2 as substrate in presence of ATP
Outline: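 Ki from a PI3-kinase HTRF assay run per manufacturer. Enzyme levels: p110α/p85α and p110δ/p85α 100 pM, p110β/p85α 500 pM, p110γ 4 nM. ATP at 50× KM: 200 μM (α, δ), 250 μM (β), 100 μM (γ). PIP2 10 μM. Activity normalized to no-compound control. Ratio is the isoform Ki over the α Ki.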

GI50 (HT-29): 8.2 nM
concentration at 8 h [1]: 202 ng/mL
Cmax [2]: 1570 ng/mL
Ki [3]: 0.06 nM
remaining at 0.25 h, 0.5 µM [4]: 100%
remaining at 0.25 h, 0.5 µM [5]: 97%
Tmax [6]: 30 min
remaining at 0.25 h, 0.5 µM [7]: 100%
Ki [8]: 0.98 nM
Ki (PI3K p110 beta/p85 alpha): 0.94 nM
Vd [9]: 5.98 L/kg
IC50 (Cytochrome P450 2D6): > 30 µM
Ki [10]: 0.16 nM
EC50 [11]: 0.14 nM
IC50 (Cytochrome P450 2C9): > 30 µM
half-life [12]: 313 min
Ki [13]: 0.14 nM
IC50 [14]: 0.8 nM
AUC(0-inf) [15]: 2640 ng·h/mL
EC50 [16]: 0.84 nM
bioavailability [17]: 84.6%
GI50 (MCF7): 7 nM
Selectivity ratio (Homo sapiens): 6.3
SMILES: COc1ncc2cc1NS(=O)(=O)c1cccc(c1)C(=O)NCc1cncc(c1)-c1cnc3ccc-2cn13
